According to ChEMBL document CHEMBL1148721 (J Med Chem, 2007):
pEC50, pKi: −log10 of the molar value.

Tested on: not listed separately
Assay: Agonist activity at GABAC rho 1 receptor S168T mutant expressed in tsA-201 cells by FMP assay
Type: functional, cell-based
Details: Homo sapiens, tsA201; read-out: EC50

Structure (SMILES) | pEC50
Cc1[nH]cnc1CC(=O)O | < 3.00
O=C(O)Cc1[nH]cnc1-c1ccccc1 | < 2.52
Cc1ccc(-c2nc[nH]c2CC(=O)O)cc1 | < 2.52
O=C(O)Cc1[nH]cnc1-c1ccc(F)cc1 | < 2.52
O=C(O)Cc1c[nH]cn1 [IMIDAZOLE ACETIC ACID] | 4.00
NCc1cc(O)no1 [MUSCIMOL] | 4.62

Same assay, conditions: Homo sapiens, tsA201; read-out: Log EC50 (converted)

Structure (SMILES) | EC50
NCc1cc(O)no1 [MUSCIMOL] | 25.1 µM

Biological target: not listed separately
Assay: Displacement of [3H]muscimol from GABAA receptor in rat brain membrane
Type: cell membranes
Details: not given
How it was run: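 Native GABAA receptor affinity was measured by [3H]muscimol binding to rat brain membranes. Ki was calculated from pKi; ≥3 experiments in duplicate.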

Structure (SMILES) | pKi | Log Ki
O=C(O)Cc1c[nH]c(Cl)n1 | < 4.00 | 
Cc1nc(CC(=O)O)c[nH]1 | < 4.00 | 
Cc1[nH]cnc1CC(=O)O | 4.17 | -4.2
O=C(O)Cc1[nH]cnc1-c1ccccc1 | < 4.00 | 
Cc1cccc(-c2nc[nH]c2CC(=O)O)c1 | < 4.00 | 
CC1N=C(CC(=O)O)C(c2ccccc2)=N1 (stereo unspecified) | < 4.00 | 
Cc1ccccc1-c1nc[nH]c1CC(=O)O | < 4.00 | 
Cc1ccc(-c2nc[nH]c2CC(=O)O)cc1 | < 4.00 | 
O=C(O)Cc1[nH]cnc1I | < 4.00 | 
O=C(O)Cc1[nH]cnc1-c1ccc(F)cc1 | < 4.00 | 
O=C(O)Cc1[nH]c(Cl)nc1-c1ccccc1 | < 4.00 | 
O=C(O)Cc1c[nH]c(-c2ccccc2)n1 | < 4.00 | 
O=C(O)Cc1c[nH]cn1 [IMIDAZOLE ACETIC ACID] | 6.19 | -6.2

Tested on: not listed separately
Assay: Agonist activity at human GABA alpha-1-beta-2-gamma-2s receptor expressed in Xenopus oocytes by two electrode voltage-clamp assay
Type: functional, cell-based
Details: Oocyte

Structure (SMILES) | pEC50
O=C(O)Cc1c[nH]c(Cl)n1 | < 3.00
Cc1[nH]cnc1CC(=O)O | < 3.00
O=C(O)Cc1[nH]cnc1-c1ccccc1 | < 3.00
CC1N=C(CC(=O)O)C(c2ccccc2)=N1 (stereo unspecified) | < 3.00

Tested on: not listed separately
Assay: Agonist activity at human GABAC rho 1 receptor expressed in HEK293 cells by FMP assay
Type: functional, cell-based
Details: Homo sapiens, HEK293

Structure (SMILES) | pEC50
Cc1nc(CC(=O)O)c[nH]1 | < 3.00
Cc1[nH]cnc1CC(=O)O | 4.66
O=C(O)Cc1[nH]cnc1-c1ccccc1 | 3.38
Cc1cccc(-c2nc[nH]c2CC(=O)O)c1 | < 3.00
CC1N=C(CC(=O)O)C(c2ccccc2)=N1 (stereo unspecified) | < 3.00
Cc1ccccc1-c1nc[nH]c1CC(=O)O | < 3.00
Cc1ccc(-c2nc[nH]c2CC(=O)O)cc1 | 3.62
O=C(O)Cc1[nH]cnc1I | < 3.00
O=C(O)Cc1[nH]cnc1-c1ccc(F)cc1 | 3.68
O=C(O)Cc1[nH]c(Cl)nc1-c1ccccc1 | < 3.00
O=C(O)Cc1c[nH]c(-c2ccccc2)n1 | < 3.00
O=C(O)Cc1c[nH]cn1 [IMIDAZOLE ACETIC ACID] | 4.89
O=C(O)C1=CCNCC1 [ISOGUVACINE] | 4.17
NCc1cc(O)no1 [MUSCIMOL] | 5.66

Same assay, conditions: hek293

Structure (SMILES) | pKi
CP(=O)(O)C1=CCNCC1 | 5.89

Tested on: not listed separately
Assay: Agonist activity at human GABAC rho 1 receptor expressed in HEK293 cells by FMP assay relative to GABA
Type: functional
Details: not given
How it was run: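 Stable human ρ1 HEK293 clone kept in 1 mg/mL G-418 and plated on poly-D-lysine plates for 16-24 h. Dye loading for 30 min at 37 °C in HBSS + 20 mM HEPES pH 7.4. Emission at 560 nm (excitation 530 nm) recorded before and up to 1 min after agonist. Concentration-response curves built from maximal responses; Rmax given as % of GABA; duplicates, ≥3 experiments.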

Structure (SMILES) | RUmax
Cc1[nH]cnc1CC(=O)O | 95%
O=C(O)Cc1[nH]cnc1-c1ccccc1 | 98%
Cc1ccc(-c2nc[nH]c2CC(=O)O)cc1 | 111%
O=C(O)Cc1[nH]cnc1-c1ccc(F)cc1 | 115%
NCCCC(=O)O [GAMMA-AMINOBUTYRIC ACID] | 100%
O=C(O)Cc1c[nH]cn1 [IMIDAZOLE ACETIC ACID] | 32%
O=C(O)C1=CCNCC1 [ISOGUVACINE] | 97%
NCc1cc(O)no1 [MUSCIMOL] | 101%

Tested on: not listed separately
Assay: Agonist activity at GABAC rho 1 receptor expressed in tsA-201 cells by FMP assay
Type: functional, cell-based
Details: Homo sapiens, tsA201; read-out: EC50

Structure (SMILES) | pEC50
Cc1[nH]cnc1CC(=O)O | 4.96
O=C(O)Cc1[nH]cnc1-c1ccccc1 | 3.85
Cc1ccc(-c2nc[nH]c2CC(=O)O)cc1 | 3.66
O=C(O)Cc1[nH]cnc1-c1ccc(F)cc1 | 3.48
O=C(O)Cc1c[nH]cn1 [IMIDAZOLE ACETIC ACID] | 5.26
NCc1cc(O)no1 [MUSCIMOL] | 6.21

Same assay, conditions: Homo sapiens, tsA201; read-out: Log EC50 (converted)

Structure (SMILES) | EC50
Cc1[nH]cnc1CC(=O)O | 10 µM
O=C(O)Cc1[nH]cnc1-c1ccccc1 | 158 µM
Cc1ccc(-c2nc[nH]c2CC(=O)O)cc1 | 200 µM
O=C(O)Cc1[nH]cnc1-c1ccc(F)cc1 | 316 µM
O=C(O)Cc1c[nH]cn1 [IMIDAZOLE ACETIC ACID] | 5.01 µM
NCc1cc(O)no1 [MUSCIMOL] | 0.631 µM

Tested on: not listed separately
Assay: Agonist activity at GABAC rho 1 receptor expressed in tsA-201 cells by FMP assay relative to GABA
Type: functional, Homo sapiens
Details: not given
How it was run: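 Human ρ1 (WT) transiently expressed in tsA-201 cells via Polyfect, plated on poly-D-lysine plates 16-24 h post-transfection and assayed next day. Cells loaded with membrane potential dye in HBSS + 20 mM HEPES pH 7.4, 30 min at 37 °C. Fluorescence read (ex 530/em 560 nm) before and up to 1 min after agonist addition. Rmax expressed as % of GABA maximal response; ≥3 experiments in duplicate.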

Structure (SMILES) | RUmax
Cc1[nH]cnc1CC(=O)O | 106%
O=C(O)Cc1[nH]cnc1-c1ccccc1 | 131%
Cc1ccc(-c2nc[nH]c2CC(=O)O)cc1 | 127%
O=C(O)Cc1[nH]cnc1-c1ccc(F)cc1 | 94%
NCCCC(=O)O [GAMMA-AMINOBUTYRIC ACID] | 100%
O=C(O)Cc1c[nH]cn1 [IMIDAZOLE ACETIC ACID] | 37%
NCc1cc(O)no1 [MUSCIMOL] | 104%

Tested on: not listed separately
Assay: Agonist activity at GABAC rho 1 receptor S168T mutant expressed in tsA-201 cells by FMP assay relative to GABA
Type: functional, Homo sapiens
Details: not given
How it was run: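 tsA-201 cells transiently transfected with human ρ1 Ser168Thr cDNA, plated on poly-D-lysine after 16-24 h and assayed the next day. Cells loaded with membrane potential dye in HBSS/20 mM HEPES pH 7.4 for 30 min at 37 °C. Fluorescence (ex 530/em 560 nm) read up to 1 min after agonist addition. Rmax given as % of GABA maximum at the same receptor; duplicates, at least three experiments.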

Structure (SMILES) | RUmax
NCCCC(=O)O [GAMMA-AMINOBUTYRIC ACID] | 100%
O=C(O)Cc1c[nH]cn1 [IMIDAZOLE ACETIC ACID] | 10%
NCc1cc(O)no1 [MUSCIMOL] | 96%

Tested on: not listed separately
Assay: Agonist activity at human GABAC rho 1 receptor expressed in HEK293 cells by Whole-cell patch-clamp technique relative to GABA
Type: functional
Details: not given
How it was run: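 HEK293 cells cotransfected with human ρ1 plus GFP (Targefect) and recorded 20-72 h later by whole-cell patch clamp at -60 mV, 20-22 °C. Bath solution: 140 mM NaCl, HEPES, pH 7.35. Agonists applied by gravity-fed multibarrel perfusion. Hill equation fitted to obtain EC50, nH and Imax; maximal response as % of GABA; ≥5 cells.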

Structure (SMILES) | RUmax
Cc1[nH]cnc1CC(=O)O | 66%
NCCCC(=O)O [GAMMA-AMINOBUTYRIC ACID] | 100%
O=C(O)Cc1c[nH]cn1 [IMIDAZOLE ACETIC ACID] | 7.5%

Tested on: not listed separately
Assay: Agonist activity at human GABAC rho 1 receptor expressed in HEK293 cells by Whole-cell patch-clamp technique
Type: functional, cell-based
Details: read-out: EC50

Structure (SMILES) | pEC50
Cc1[nH]cnc1CC(=O)O | 4.51
O=C(O)Cc1c[nH]cn1 [IMIDAZOLE ACETIC ACID] | 5.26

Same assay, conditions: read-out: Log EC50 (converted)

Structure (SMILES) | EC50
Cc1[nH]cnc1CC(=O)O | 31.6 µM
O=C(O)Cc1c[nH]cn1 [IMIDAZOLE ACETIC ACID] | 5.5 µM

Tested on: not listed separately
Assay: cells
Type: functional, cell-based
Details: HEK293; read-out: EC50

Structure (SMILES) | pEC50
Cc1[nH]cnc1CC(=O)O | < 3.00
O=C(O)Cc1c[nH]cn1 [IMIDAZOLE ACETIC ACID] | 4.70

Same assay, conditions: HEK293; read-out: Log EC50 (converted)

Structure (SMILES) | EC50
O=C(O)Cc1c[nH]cn1 [IMIDAZOLE ACETIC ACID] | 20 µM

Tested on: not listed separately
Assay: Agonist activity at rat GABA alpha-1-T129S-beta-2-gamma-2 receptor mutant expressed in HEK293 cells by Whole-cell patch-clamp technique relative to GABA
Type: functional
Details: not given
How it was run: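 Rat α1(Thr129Ser) with β2 and γ2S (1:1:2) transiently co-transfected with a GFP plasmid into HEK293 cells; whole-cell patch-clamp 20-72 h after transfection at 20-22 °C, clamp usually -60 mV, extracellular solution pH 7.35. Agonist applied by perfusion pipette. Hill-equation fit gives EC50 and Imax; maximal response as % of GABA maximum; at least five cells.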

Structure (SMILES) | RUmax
NCCCC(=O)O [GAMMA-AMINOBUTYRIC ACID] | 100%
O=C(O)Cc1c[nH]cn1 [IMIDAZOLE ACETIC ACID] | 39%

Tested on: not listed separately
Assay: Antagonist activity at human GABAc rho 1 receptor expressed in HEK293 cells by FMP assay
Type: functional, cell-based
Details: not given
How it was run: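 Stable HEK293 line expressing human ρ1 (selected under G-418). Antagonist included with the loading dye in HBSS/20 mM HEPES pH 7.4 for 30 min at 37 °C, then agonist added. Fluorescence (ex 530/em 560 nm) read up to 1 min. Ki from inhibition curves by the Cheng-Prusoff relation using agonist concentration and EC50; duplicates, at least three experiments.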

Structure (SMILES) | pKi | Log Ki
Oc1noc2c1CCNC2 [GABOXADOL] | 4.00 | -4

Biological target: GABA A receptor alpha-1/beta-2/gamma-2 (Rattus norvegicus)
Assay: Agonist activity at GABA alpha-1-beta-2-gamma-2 receptor expressed in HEK293 cells by Whole-cell patch-clamp technique
Details: not given

Structure (SMILES) | pEC50
Cc1[nH]cnc1CC(=O)O | < 3.00
